Structures are written as SMILES.

In test [1] the target is T1, Ectonucleotide pyrophosphatase/phosphodiesterase family member 1 (Homo sapiens) (UniProt P22413).
T1 sequence (whole entry): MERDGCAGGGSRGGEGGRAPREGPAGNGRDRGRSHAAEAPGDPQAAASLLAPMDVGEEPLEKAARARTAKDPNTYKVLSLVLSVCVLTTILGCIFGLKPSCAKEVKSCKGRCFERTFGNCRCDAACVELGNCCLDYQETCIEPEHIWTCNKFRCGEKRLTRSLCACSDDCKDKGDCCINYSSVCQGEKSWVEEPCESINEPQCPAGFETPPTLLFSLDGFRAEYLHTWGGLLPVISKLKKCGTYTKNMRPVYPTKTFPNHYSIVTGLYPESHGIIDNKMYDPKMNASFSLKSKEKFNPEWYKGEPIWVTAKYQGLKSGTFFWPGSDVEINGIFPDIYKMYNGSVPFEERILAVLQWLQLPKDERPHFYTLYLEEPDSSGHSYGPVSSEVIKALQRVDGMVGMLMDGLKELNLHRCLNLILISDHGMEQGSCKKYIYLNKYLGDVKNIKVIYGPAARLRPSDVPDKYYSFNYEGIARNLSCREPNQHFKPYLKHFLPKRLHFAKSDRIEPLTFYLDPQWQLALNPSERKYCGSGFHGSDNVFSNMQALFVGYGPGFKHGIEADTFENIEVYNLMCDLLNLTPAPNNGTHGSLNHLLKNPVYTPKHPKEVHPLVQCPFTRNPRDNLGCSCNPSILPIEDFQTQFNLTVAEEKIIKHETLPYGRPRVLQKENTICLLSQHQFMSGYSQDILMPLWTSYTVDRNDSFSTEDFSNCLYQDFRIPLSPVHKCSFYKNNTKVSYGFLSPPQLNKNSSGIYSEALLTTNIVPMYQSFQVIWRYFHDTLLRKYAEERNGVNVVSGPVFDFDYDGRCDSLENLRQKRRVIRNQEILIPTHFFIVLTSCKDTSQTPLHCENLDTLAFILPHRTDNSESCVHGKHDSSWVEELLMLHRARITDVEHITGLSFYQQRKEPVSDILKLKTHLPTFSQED
The test is described as follows: Inhibition of human NPP1 using p-Nph-5'-TMP as substrate at 10 uM. An outline of the steps: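 Single-point screen at 10 μM compound against soluble human NPP1 (20 ng), 400 μM p-Nph-5′-TMP, 50 mM Tris pH 9.0, 1 mM CaCl2, 200 μM ZnCl2, 37 °C 15 min, NaOH stop; percent inhibition from p-nitrophenolate absorbance at 400 nm; compounds in DMSO (10 mM stock).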

The target of test [2] is T2, Ectonucleotide pyrophosphatase/phosphodiesterase family member 1 (Homo sapiens, UniProt P22413).
T2 sequence (P22413 whole entry): T1 sequence (whole entry)
As to the kind of experiment: Inhibition of human NPP1 using p-Nph-5'-TMP as substrate.

In test [3] the target is T2, Ectonucleotide pyrophosphatase/phosphodiesterase family member 1. As to the kind of experiment: Competitive inhibition of human NPP1 using p-Nph-5'-TMP as substrate by Lineweaver-Burk plot analysis.
Test [4] shares this target. As to the kind of experiment: Competitive inhibition of human NPP1 using ATP as substrate by Lineweaver-Burk plot analysis.
Test [5] addresses Autotaxin (Homo sapiens, UniProt Q13822). As to the kind of experiment: Competitive inhibition of human NPP2 using lysophosphotidylcholine as substrate.
The target of test [6] is T3, Ectonucleotide pyrophosphatase/phosphodiesterase family member 3 (Homo sapiens, UniProt O14638).
T3 sequence (O14638 whole entry): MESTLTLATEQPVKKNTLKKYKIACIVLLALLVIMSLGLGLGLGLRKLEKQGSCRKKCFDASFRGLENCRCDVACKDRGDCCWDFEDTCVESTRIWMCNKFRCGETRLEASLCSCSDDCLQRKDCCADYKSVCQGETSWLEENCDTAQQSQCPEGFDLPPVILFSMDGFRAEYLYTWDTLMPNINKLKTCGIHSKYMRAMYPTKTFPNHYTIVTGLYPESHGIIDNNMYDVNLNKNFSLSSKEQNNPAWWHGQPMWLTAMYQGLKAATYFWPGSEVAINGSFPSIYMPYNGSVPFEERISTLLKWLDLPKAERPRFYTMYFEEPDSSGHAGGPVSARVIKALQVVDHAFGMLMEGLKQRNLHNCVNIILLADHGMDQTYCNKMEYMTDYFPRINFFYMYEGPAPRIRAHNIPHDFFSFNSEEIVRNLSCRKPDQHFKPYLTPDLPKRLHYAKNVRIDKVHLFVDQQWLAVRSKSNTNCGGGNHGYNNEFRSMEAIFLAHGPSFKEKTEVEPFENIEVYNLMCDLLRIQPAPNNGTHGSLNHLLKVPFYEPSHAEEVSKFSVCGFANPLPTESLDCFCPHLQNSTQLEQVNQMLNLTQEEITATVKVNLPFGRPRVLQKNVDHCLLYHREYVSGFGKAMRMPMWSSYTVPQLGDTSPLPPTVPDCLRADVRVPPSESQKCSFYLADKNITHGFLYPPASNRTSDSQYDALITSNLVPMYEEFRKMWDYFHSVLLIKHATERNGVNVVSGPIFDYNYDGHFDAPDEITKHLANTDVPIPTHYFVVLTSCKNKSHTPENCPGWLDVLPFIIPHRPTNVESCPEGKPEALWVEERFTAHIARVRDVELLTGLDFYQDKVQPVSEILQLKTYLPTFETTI
As to the kind of experiment: Competitive inhibition of human NPP3 using ATP as substrate.

On to `O=C(CSc1nc2cccnc2[nH]1)Nc1ccc(F)cc1`, for which the inhibition in test [1] was determined as 30%. `N#Cc1cccc(NC(=O)CSc2nc3cccnc3[nH]2)c1` returned an inhibition in test [1] of 45%.

Compound `COc1ccc(NC(=O)CSc2nc3ccccc3[nH]2)cc1OC` returned an inhibition in test [1] of 34%. For the compound `COc1ccc(NC(=O)CSc2nc3cccnc3[nH]2)cc1`, in test [1], the inhibition was 48%. For `COc1ccc(NC(=O)CSc2nc3c(=O)[nH]cnc3[nH]2)cc1OC`, the Ki amounted to 0.02 µM in test [2], 0.02 µM in test [3] and 14.3 µM in test [4]. Take `COc1ccc(NC(=O)CSc2nc3ccc(N4CCN(C)CC4)nc3[nH]2)cc1OC`: the inhibition in test [1] came out at 35%. As to `COc1ccc(NC(=O)CSc2nc3nccnc3[nH]2)cc1OC`, the Ki was 0.131 µM in test [2], 0.131 µM in test [3] and 30.2 µM in test [4]. Regarding `COc1ccc(NC(=O)CSc2nc3ccc(N(C)C)nc3[nH]2)cc1OC`, the inhibition in test [1] is 58%.

In test [1], `COc1cccc(NC(=O)CSc2nc3cccnc3[nH]2)c1` came in with an inhibition of 30%. On to `COc1ccc(NC(=O)CSc2nc3c(N)nc(SC)nc3[nH]2)cc1OC`, for which the Ki turned out to be 0.152 µM in test [2], 0.152 µM in test [3] and 26.7 µM in test [4]. In test [1], `O=C(CSc1nc2cccnc2[nH]1)Nc1ccc(Cl)c(Cl)c1` showed an inhibition of 10%.

Regarding `COc1ccc(NC(=O)CSc2ncc[nH]2)cc1OC`, the inhibition in test [1] came out at 64%.

In the case of `O=C(CSc1nc2cccnc2[nH]1)Nc1ccccc1F`, the inhibition in test [1] came out at 13%. Regarding `COc1ccc(OC)c(NC(=O)CSc2nc3cccnc3[nH]2)c1`, in test [1], the inhibition was found to be 12%. As to `COc1ccc(NC(=O)CSc2nc3ccc(SC)nc3[nH]2)cc1OC`, in test [1], the inhibition came to 59%. With `O=C(CSc1nc2cccnc2[nH]1)Nc1ccc(Cl)cc1`, the inhibition in test [1] came to 17%.

The compound `COc1ccc(NC(=O)CSc2nc3cccnc3[nH]2)c(OC)c1` returned an inhibition in test [1] of 8%.

For the compound `COc1ccc(NC(=O)CSc2nc3c(OC(C)C)nc(N)nc3[nH]2)cc1OC`, the Ki in test [2] is 11 µM; in test [3], 11 µM; in test [4], 89.7 µM.

As for `COc1ccc(NC(=O)C(C)Sc2nc3cccnc3[nH]2)cc1OC` (centres undefined), in test [1], the inhibition stood at 6%. In the case of `COc1ccc(NC(=O)CSc2nc3c(SC)nc(N)nc3[nH]2)cc1OC`, the Ki amounted to 3.65 µM in test [2], 3.65 µM in test [3] and 67.9 µM in test [4]. `COc1cc(NC(=O)CSc2nc3cccnc3[nH]2)cc(OC)c1`: the inhibition in test [1] was 38%. On the same count and under the same terms, then `COc1ccccc1NC(=O)CSc1nc2ccc[nH]c-2n1`, with 21%; and `CCn1c(=O)[nH]c(=O)c2nc(SCC(=O)Nc3ccc(OC)c(OC)c3)[nH]c21`, with 43%.

`COc1ccc(NC(=O)CSc2nc3c(OC)nc(N)nc3[nH]2)cc1OC`: the values for the Ki in test [2], in test [3] and in test [4] were 8.04 µM, 8.04 µM and 42.2 µM, respectively. With `COc1ccc2nc(SCC(=O)Nc3ccc(OC)c(OC)c3)[nH]c2n1`, the values for the Ki in test [5] and in test [6] were 71.2 µM and 68.1 µM, respectively. As to `O=C(CSc1nc2cccnc2[nH]1)Nc1cccc(Br)c1`, the inhibition in test [1] was found to be 23%. In test [1], `O=C(CSc1nc2cccnc2[nH]1)Nc1ccccc1` registered an inhibition of 30%. Take `COc1ccc(NC(=O)CSc2nc3cc(Cl)cnc3[nH]2)cc1OC`: the Ki was 0.137 µM in test [2], 0.137 µM in test [3] and 9.78 µM in test [4]. Consider `COc1ccc(NC(=O)CSc2nc3c(C)ccnc3[nH]2)cc1OC`, for which the Ki is 0.127 µM in test [2], 0.127 µM in test [3] and 7.59 µM in test [4]. `COc1ccc(NS(=O)(=O)CSc2nc3ncccc3[nH]2)cc1OC` yielded an inhibition in test [1] of 50%.

Turning to `COc1ccc(CNC(=O)CSc2nc3cccnc3[nH]2)cc1OC`, the inhibition in test [1] came out at 0%.

`Cc1ccc(NC(=O)CSc2nc3cccnc3[nH]2)cc1C` returned an inhibition in test [1] of 11%. For the compound `COc1ccc(NC(=O)CCSc2nc3cccnc3[nH]2)cc1OC`, the inhibition in test [1] is 13%. As for `COc1ccc(NC(=O)CSc2nc3cnccc3[nH]2)cc1OC`, the Ki in test [2] was determined as 0.0442 µM; in test [3], 0.0442 µM; in test [4], 29.2 µM. On to `CCOc1nc(N)nc2[nH]c(SCC(=O)Nc3ccc(OC)c(OC)c3)nc12`, for which the Ki is 1.01 µM in test [2], 1.01 µM in test [3] and 33.6 µM in test [4]. As to `COc1ccc(NC(=O)CSc2nc3ccc(OCC(F)(F)F)nc3[nH]2)cc1OC`, the inhibition in test [1] amounted to 61%.

`COc1ccc(NC(=O)CSc2nc3ccc(N4CCOCC4)nc3[nH]2)cc1OC` came in with an inhibition in test [1] of 45%. As to `COc1ccc(NC(=O)CSc2nc3ccc[nH]c-3n2)cc1OC`, the Ki was 0.217 µM in test [2], 0.217 µM in test [3] and 22.3 µM in test [4].

In test [1], `O=C(CSc1nc2cccnc2[nH]1)Nc1ccccc1Cl` registered an inhibition of 19%. Turning to `COc1ccc(NC(=O)CSc2nc3c(N)nc(N)nc3[nH]2)cc1OC`, the Ki in test [2] amounted to 3.48 µM; in test [3] it was 3.48 µM; in test [4], 78 µM. As to `COc1ccc(NC(=O)CSc2nc3cc(Br)cnc3[nH]2)cc1OC`, the Ki in test [2] is 0.192 µM; in test [3], 0.192 µM; in test [4], 10.8 µM. The compound `CCOC(=O)c1cccc(NC(=O)CSc2nc3cccnc3[nH]2)c1` gave an inhibition in test [1] of 15%.

In test [1], `Cc1cccc(C)c1NC(=O)CSc1nc2cccnc2[nH]1` displayed an inhibition of 19%. For `CC(=O)c1cccc(NC(=O)CSc2nc3cccnc3[nH]2)c1`, in test [1], the inhibition worked out at 50%.

As for `COc1ccc(NC(=O)CSc2nc3cncnc3[nH]2)cc1OC`, the figures for the Ki in test [2], in test [3] and in test [4] were 0.281 µM, 0.281 µM and 15.7 µM, respectively. Turning to `COc1ccc(NC(=O)CSc2nc3c(=O)[nH]c(=O)[nH]c3[nH]2)cc1OC`, the Ki was 0.0358 µM in test [2], 0.0358 µM in test [3] and 22.5 µM in test [4]. Turning to `COc1ccc(NC(=O)CSc2nc3ccc(N4CCCCC4)nc3[nH]2)cc1OC`, the inhibition in test [1] was found to be 27%.

The compound `CN(C)c1ccc(NC(=O)CSc2nc3cccnc3[nH]2)cc1` yielded an inhibition in test [1] of 23%. The same measure, in the same setting: then `COc1ccc(NC(=O)CSc2nc3c(=O)n(C)c(=O)n(C)c3[nH]2)cc1OC`, with 23%; and `Cc1ccc(NC(=O)CSc2nc3cccnc3[nH]2)c(Cl)c1`, with 2%. For the compound `COc1ccc(NC(=O)CSc2nc3c(N)ncnc3[nH]2)cc1OC`, the Ki in test [2] was 0.005 µM; in test [3], 0.005 µM; in test [4], 18 µM.

Broadly, the inhibition is the relative decrease from the control value, in per cent. Read a high inhibition as a strong effect. Usually Ki stands for a dissociation constant, usually derived from enzyme kinetics or from competition with a known ligand. Low readings indicate tighter binding, high ones weaker binding.

(Values after ChEMBL document CHEMBL3351503, “Imidazopyridine- and purine-thioacetamide derivatives: potent inhibitors of nucleotide pyrophosphatase/phosphodiesterase 1 (NPP1)” (J Med Chem, 2014).)
